# Test results taken from ChEMBL document CHEMBL2146464, “Structure-activity relationship study of nitrosopyrimidines acting as antifungal agents” (Bioorg Med Chem, 2012).
# Activity calls are given as the source filed them. The rule behind the calls is not given here.
# Legend:
# Candida albicans [1] = test: Antifungal activity against Candida albicans ATCC 10231 assessed as growth inhibition at 3.9 ug/mL after 24 hrs by microplate reader analysis; type: functional; conditions: ATCC 10231, 24 h, read-out: GI
# Method in brief: (§1)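 96-well RPMI-1640 wells with compound at final 250–0.98 µg/mL (DMSO ≤1%). Inoculum 100 µL, 1–5 × 10³ CFU/mL, 200 µL final. Each well includes growth (DMSO, no compound) and sterility controls. % inhibition = 100 − (CTW−SCW)/(GCW−SCW) × 100, run in duplicate.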
# Nannizzia gypsea = test: Antifungal activity against Microsporum gypseum CCC 115 at 0.98 to 250 ug/mL by NCCLS broth microdilution method; type: functional, organism-based
# Method in brief: (§2)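 MIC by broth microdilution per NCCLS M27-A3/M38-A2 in RPMI-1640 buffered to pH 7.0 with MOPS. Twofold dilutions from 250–0.98 µg/mL, final DMSO ≤1%. Inoculum 1–5 × 10³ CFU/mL. Incubated in a moist dark chamber, 30 °C for Aspergillus and 28–30 °C for dermatophytes. Read visually when control growth allowed. Endpoint is the lowest concentration giving total inhibition of visible growth (MIC100).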
# Candida albicans [2] = test: Antifungal activity against Candida albicans ATCC 10231 assessed as growth inhibition at 250 ug/mL after 24 hrs by microplate reader analysis; type: functional; conditions: ATCC 10231, 24 h, read-out: GI; method in brief: as §1
# Candida albicans [3] = test: Antifungal activity against Candida albicans ATCC 10231 assessed as growth inhibition at 15.6 ug/mL after 24 hrs by microplate reader analysis; type: functional; conditions: ATCC 10231, 24 h, read-out: GI; method in brief: as §1
# Candida albicans [4] = test: Antifungal activity against Candida albicans ATCC 10231 assessed as growth inhibition at 7.8 ug/mL after 24 hrs by microplate reader analysis; type: functional; conditions: ATCC 10231, 24 h, read-out: GI; method in brief: as §1
# Aspergillus fumigatus = test: Antifungal activity against Aspergillus fumigatus ATCC 26934 at 0.98 to 250 ug/mL by NCCLS broth microdilution method; type: functional, organism-based; method in brief: as §2
# Candida tropicalis [5] = test: Fungicidal activity against Candida tropicalis at 0.98 to 250 ug/mL after 48 hrs by agar plate dilution method; type: functional, organism-based
# Method in brief: (§3)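 MFC: after the microdilution MIC, material from each clear well was plated onto RPMI-1640 agar buffered with MOPS. Plates incubated at 30 °C and read after 48 h. MFC is the lowest concentration giving total inhibition of visible growth.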
# Candida albicans [6] = test: Antifungal activity against Candida albicans ATCC 10231 assessed as growth inhibition at 125 ug/mL after 24 hrs by microplate reader analysis; type: functional; conditions: ATCC 10231, 24 h, read-out: GI; method in brief: as §1
# Candida tropicalis [7] = test: Antifungal activity against Candida tropicalis after 48 hrs by NCCLS broth microdilution method; type: functional; conditions: read-out: MIC100
# Method in brief: (§4)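 Yeast MIC by NCCLS M27-A3 broth microdilution in RPMI-1640 buffered to pH 7.0 with MOPS. Twofold dilutions of 250–0.98 µg/mL, final DMSO ≤1%. Inoculum 1–5 × 10³ CFU/mL. Incubated at 30 °C in a moist dark chamber. Read visually at 48 h. MIC100 is the lowest concentration with no visible growth versus drug-free control.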
# Aspergillus flavus = test: Antifungal activity against Aspergillus flavus ATCC 9170 at 0.98 to 250 ug/mL by NCCLS broth microdilution method; type: functional, organism-based; method in brief: as §2
# Cryptococcus neoformans [8] = test: Antifungal activity against Cryptococcus neoformans ATCC 32264 after 48 hrs by microplate reader analysis; type: functional; conditions: ATCC 32264, 48 h
# Method in brief: (§5)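 Microplate growth-inhibition assay in RPMI-1640, compound at final 250–0.98 µg/mL (DMSO ≤1%). Inoculum 1–5 × 10³ CFU/mL. Sterility and DMSO growth controls included. Percent inhibition is computed from blank-corrected OD relative to the growth control, tested in duplicate.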
# Candida tropicalis [9] = test: Antifungal activity against Candida tropicalis assessed as growth inhibition at 250 ug/mL by microplate reader analysis; type: functional; conditions: read-out: GI
# Candida albicans [10] = test: Fungicidal activity against Candida albicans ATCC 10231 at 0.98 to 250 ug/mL after 48 hrs by agar plate dilution method; type: functional, organism-based; method in brief: as §3
# Candida albicans [11] = test: Antifungal activity against Candida albicans ATCC 10231 assessed as growth inhibition at 62.5 ug/mL after 24 hrs by microplate reader analysis; type: functional; conditions: ATCC 10231, 24 h, read-out: GI; method in brief: as §1
# Cryptococcus neoformans [12] = test: Antifungal activity against Cryptococcus neoformans ATCC 32264 assessed as growth inhibition at 250 ug/mL after 48 hrs by microplate reader analysis; type: functional; conditions: ATCC 32264, 48 h, read-out: GI; method in brief: as §5
# Candida tropicalis [13] = test: Antifungal activity against Candida tropicalis assessed as growth inhibition at 7.8 ug/mL by microplate reader analysis; type: functional; conditions: read-out: GI
# Candida tropicalis [14] = test: Antifungal activity against Candida tropicalis assessed as growth inhibition at 125 ug/mL by microplate reader analysis; type: functional; conditions: read-out: GI
# Cryptococcus neoformans [15] = test: Antifungal activity against Cryptococcus neoformans ATCC 32264 assessed as growth inhibition at 15.6 ug/mL after 48 hrs by microplate reader analysis; type: functional; conditions: ATCC 32264, 48 h, read-out: GI; method in brief: as §5
# Candida tropicalis [16] = test: Antifungal activity against Candida tropicalis assessed as growth inhibition at 15.6 ug/mL by microplate reader analysis; type: functional; conditions: read-out: GI
# [17] = tested on: Trichophyton mentagrophytes; test: Antifungal activity against Trichophyton mentagrophytes ATCC 9972 at 0.98 to 250 ug/mL by NCCLS broth microdilution method; type: functional, organism-based; method in brief: as §2
# Candida tropicalis [18] = test: Antifungal activity against Candida tropicalis assessed as growth inhibition at 3.9 ug/mL by microplate reader analysis; type: functional; conditions: read-out: GI
# Candida tropicalis [19] = test: Antifungal activity against Candida tropicalis assessed as growth inhibition at 62.5 ug/mL by microplate reader analysis; type: functional; conditions: read-out: GI
# Candida albicans [20] = test: Antifungal activity against Candida albicans ATCC 10231 after 48 hrs by NCCLS broth microdilution method; type: functional; conditions: ATCC 10231, 48 h, read-out: MIC100; method in brief: as §4
# Aspergillus niger = test: Antifungal activity against Aspergillus niger ATCC 9029 at 0.98 to 250 ug/mL by NCCLS broth microdilution method; type: functional, organism-based; method in brief: as §2
# Candida tropicalis [21] = test: Antifungal activity against Candida tropicalis by microplate reader analysis; type: functional
# Cryptococcus neoformans [22] = test: Antifungal activity against Cryptococcus neoformans ATCC 32264 assessed as growth inhibition at 31.25 ug/mL after 48 hrs by microplate reader analysis; type: functional; conditions: ATCC 32264, 48 h, read-out: GI; method in brief: as §5
# Cryptococcus neoformans [23] = test: Fungicidal activity against Cryptococcus neoformans ATCC 32264 after 48 hrs by agar plate dilution method; type: functional; conditions: ATCC 32264, 48 h; method in brief: as §3
# Trichophyton rubrum = test: Antifungal activity against Trichophyton rubrum CCC 110 at 0.98 to 250 ug/mL by NCCLS broth microdilution method; type: functional, organism-based; method in brief: as §2
# Candida albicans [24] = test: Antifungal activity against Candida albicans ATCC 10231 after 24 hrs by microplate reader analysis; type: functional; conditions: ATCC 10231, 24 h; method in brief: as §1
# Candida albicans [25] = test: Antifungal activity against Candida albicans ATCC 10231 assessed as growth inhibition at 31.25 ug/mL after 24 hrs by microplate reader analysis; type: functional; conditions: ATCC 10231, 24 h, read-out: GI; method in brief: as §1
# Candida tropicalis [26] = test: Antifungal activity against Candida tropicalis assessed as growth inhibition at 31.25 ug/mL by microplate reader analysis; type: functional; conditions: read-out: GI
# [27] = Acute toxicity in bony fish assessed as mortality at 38.4 ug/mL after 96 hrs; conditions: actinopterygii; read-out: Activity
# Method in brief: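 Guppy (Poecilia reticulata) acute static exposure: 10 fish per concentration in 2 L wide-mouthed jars holding the test solution. Compounds were added from […] to give the final concentrations. Dead fish were counted and removed every 24 h, with general condition noted; percentage mortality was scored at 96 h. Two experiments, each in triplicate.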
# Cryptococcus neoformans [28] = test: Antifungal activity against Cryptococcus neoformans ATCC 32264 assessed as growth inhibition at 7.8 ug/mL after 48 hrs by microplate reader analysis; type: functional; conditions: ATCC 32264, 48 h, read-out: GI; method in brief: as §5
# Cryptococcus neoformans [29] = test: Antifungal activity against Cryptococcus neoformans ATCC 32264 after 48 hrs by NCCLS broth microdilution method; type: functional; conditions: ATCC 32264, 48 h, read-out: MIC100; method in brief: as §4
# Cryptococcus neoformans [30] = test: Antifungal activity against Cryptococcus neoformans ATCC 32264 assessed as growth inhibition at 62.5 ug/mL after 48 hrs by microplate reader analysis; type: functional; conditions: ATCC 32264, 48 h, read-out: GI; method in brief: as §5
# Cryptococcus neoformans [31] = test: Antifungal activity against Cryptococcus neoformans ATCC 32264 assessed as growth inhibition at 125 ug/mL after 48 hrs by microplate reader analysis; type: functional; conditions: ATCC 32264, 48 h, read-out: GI; method in brief: as §5
# Cryptococcus neoformans [32] = test: Antifungal activity against Cryptococcus neoformans ATCC 32264 assessed as growth inhibition at 3.9 ug/mL after 48 hrs by microplate reader analysis; type: functional; conditions: ATCC 32264, 48 h, read-out: GI; method in brief: as §5
compound,measurement,setting,value
COc1nc(N)nc(Nc2cccc(Cl)c2)c1N=O,inhibition of growth at 3.9 µg/mL,Candida albicans [1],53.3%
same,Activity,Nannizzia gypsea,inactive
same,inhibition of growth at 250 µg/mL,Candida albicans [2],100%
same,inhibition of growth at 15.6 µg/mL,Candida albicans [3],86.3%
same,inhibition of growth at 7.8 µg/mL,Candida albicans [4],80.3%
same,Activity,Aspergillus fumigatus,inactive
same,Activity,Candida tropicalis [5],inactive
same,inhibition of growth at 125 µg/mL,Candida albicans [6],100%
same,MIC,Candida tropicalis [7],125 µg/mL
same,Activity,Aspergillus flavus,inactive
same,MIC50,Cryptococcus neoformans [8],3.9 µg/mL
same,inhibition of growth at 250 µg/mL,Candida tropicalis [9],100%
same,Activity,Candida albicans [10],inactive
same,inhibition of growth at 62.5 µg/mL,Candida albicans [11],92.7%
same,inhibition of growth at 250 µg/mL,Cryptococcus neoformans [12],100%
same,inhibition of growth at 7.8 µg/mL,Candida tropicalis [13],64.5%
same,inhibition of growth at 125 µg/mL,Candida tropicalis [14],100%
same,inhibition of growth at 15.6 µg/mL,Cryptococcus neoformans [15],80.6%
same,inhibition of growth at 15.6 µg/mL,Candida tropicalis [16],75.2%
same,Activity,[17],inactive
same,inhibition of growth at 3.9 µg/mL,Candida tropicalis [18],48.8%
same,inhibition of growth at 62.5 µg/mL,Candida tropicalis [19],87.9%
same,MIC,Candida albicans [20],125 µg/mL
same,Activity,Aspergillus niger,inactive
same,MIC50,Candida tropicalis [21],3.9 µg/mL
same,inhibition of growth at 31.25 µg/mL,Cryptococcus neoformans [22],81.3%
same,MFC,Cryptococcus neoformans [23],250 µg/mL
same,Activity,Trichophyton rubrum,inactive
same,MIC50,Candida albicans [24],3.9 µg/mL
same,inhibition of growth at 31.25 µg/mL,Candida albicans [25],91.8%
same,inhibition of growth at 31.25 µg/mL,Candida tropicalis [26],85.2%
same,"mortality at 96 h, 38.4 ug/mL",[27],0%
same,inhibition of growth at 7.8 µg/mL,Cryptococcus neoformans [28],74.9%
same,MIC,Cryptococcus neoformans [29],125 µg/mL
same,inhibition of growth at 62.5 µg/mL,Cryptococcus neoformans [30],83.7%
same,inhibition of growth at 125 µg/mL,Cryptococcus neoformans [31],100%
same,inhibition of growth at 3.9 µg/mL,Cryptococcus neoformans [32],53.2%
